Hits are enriched below; roughly 9.4% of the tested compounds scored in any of these assays.
Beta apoptosis – inhibitors of cytokine-induced beta cell apoptosis, primary screen, luminescence; INS-1E cytokine-induced death, ATP luminescence, 48 h; percent of positive-control rescue, neutral wells zero; protection from apoptosis, % (concentration not given with the values); 300,000 tested, 0.8% active; AID 435005, 2010;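 active = Every replicate reaches about 75%, or at least half do and their mean reaches it too, limit read from the data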;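 also: higher means more ATP so stronger rescue from cytokine killing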
T cruzi repl – inhibitors of intracellular T. cruzi growth, primary screen, luminescence, NIH3T3 host cells; inhibition, % (concentration not given with the values); T. cruzi beta-gal in NIH3T3, 90 h; AID 1885, 2009; 300,000 tested, 1.4% active;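 active = mean inhibition across valid replicates above about 55%, limit read from the data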;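 also: signal also drops with host cell toxicity which is not excluded here; higher percent means less beta-gal luminescence so fewer parasites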
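Material: NIH/3T3 host cells with β-galactosidase reporter T. cruzi; Input: 5,000 host fibroblasts per well; Medium: DMEM, 2% fetal bovine serum; Compound: 50 nL DMSO compound solution per well; Schedule: 3 h host attachment, then at least 90 h co-culture; Detection: luminescent β-galactosidase signal after 60 min lysis.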
CSC inhib – cancer stem cell viability inhibitors, primary screen, luminescence; 300,000 tested, 1.1% active; cancer stem cell-like cells viability; inhibition, % at 7.5 µM; in the data active = inhibition above about 75%; tested in HMLE shEcad cells
SKKanGAS inh – S. pyogenes SKKanGAS growth inhibitors in kanamycin, primary screen, streptokinase expression inhibitor project, SKKanGAS strain, BacTiter-Glo luminescence; 6 h; inhibition, % at 7.5 µM; 300,000 tested, 1.3% active;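 active = mean replicate score, as percent of positive control median, at least 50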;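 also: strain carries kanamycin resistance gene driven by streptokinase promoter and grows in 40 µg/ml kanamycin; loss of luminescence reflects streptokinase promoter inhibition or plain growth inhibition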
Mdm2 MdmX PPI – inhibitors of human Mdm2-MdmX association, primary screen, cell-based, luminescence, split luciferase, SaOS-2, uHTS | Protein Mdm4 (Homo sapiens) + E3 ubiquitin-protein ligase Mdm2 (Homo sapiens), … | SaOS-2 split-luciferase Mdm2/MdmX complementation | inhibition, % at 8 µM | 330,000 tested, 3% active | AID 485346, 2010;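 active = inhibition of at least 50% at 8 µM in the primary screen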
Target sequence (O15151 whole entry, looked up): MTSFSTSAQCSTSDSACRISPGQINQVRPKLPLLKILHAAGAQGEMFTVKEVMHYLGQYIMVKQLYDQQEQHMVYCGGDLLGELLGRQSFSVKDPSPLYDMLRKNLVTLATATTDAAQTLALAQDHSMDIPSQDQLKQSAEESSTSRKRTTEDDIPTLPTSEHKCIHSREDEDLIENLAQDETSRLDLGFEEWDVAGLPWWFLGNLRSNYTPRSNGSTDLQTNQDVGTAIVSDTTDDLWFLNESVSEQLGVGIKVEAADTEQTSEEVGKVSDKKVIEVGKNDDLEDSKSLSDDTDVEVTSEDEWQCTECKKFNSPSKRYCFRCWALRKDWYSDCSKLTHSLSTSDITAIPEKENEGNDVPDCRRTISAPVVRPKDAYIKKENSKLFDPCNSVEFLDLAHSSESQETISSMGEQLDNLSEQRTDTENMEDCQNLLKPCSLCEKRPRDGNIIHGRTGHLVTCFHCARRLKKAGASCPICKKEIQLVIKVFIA
Target sequence (Q00987 whole entry, looked up): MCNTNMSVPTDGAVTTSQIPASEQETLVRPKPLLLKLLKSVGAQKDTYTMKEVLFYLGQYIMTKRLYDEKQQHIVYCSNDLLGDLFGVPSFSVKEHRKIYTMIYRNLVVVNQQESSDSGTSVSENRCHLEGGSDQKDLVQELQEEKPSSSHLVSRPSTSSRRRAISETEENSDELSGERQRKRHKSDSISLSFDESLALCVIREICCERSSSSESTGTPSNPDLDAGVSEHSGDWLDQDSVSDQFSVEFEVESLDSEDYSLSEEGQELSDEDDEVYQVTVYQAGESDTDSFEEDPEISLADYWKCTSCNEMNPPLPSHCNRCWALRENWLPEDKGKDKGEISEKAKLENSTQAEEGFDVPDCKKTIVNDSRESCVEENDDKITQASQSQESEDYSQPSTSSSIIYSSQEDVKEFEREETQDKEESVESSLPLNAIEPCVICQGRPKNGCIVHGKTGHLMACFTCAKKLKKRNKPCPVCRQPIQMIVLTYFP
L major viab – Leishmania major promastigote growth inhibition, primary screen; 200,000 tested, 9% active; inhibition, % at 10 µM; AID 1063, 2008; Leishmania major promastigotes, resazurin fluorescence viability; in the data active = inhibition above about 50%;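 also: promastigotes grown with compound for 44 hours at 28 °C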
A number is an active result; - = inactive; . = no result shown; + = active, no number.

SMILES	Beta apoptosis	T cruzi repl	CSC inhib	SKKanGAS inh	Mdm2 MdmX PPI	L major viab
c1ccc(-n2cc(CN3CCCC(CN4CCCC4)C3)c(-c3ccc4c(c3)OCO4)n2)cc1 (stereo unspecified)	-	-	-	-	-	100.2
O=C(C[C@@H]1C/C=C\C[C@@H](NC(=O)OCC2c3ccccc3-c3ccccc32)C(=O)OCCNC1=O)N[C@@H](CO)Cc1ccccc1	-	.	-	.	-	.
CC/C(Cc1ccccc1)=N\NC(=O)c1cc([N+](=O)[O-])cc([N+](=O)[O-])c1	-	-	-	-	-	58.9
CCN(CC)CCC#CC(O)(c1ccccc1)c1ccccc1	-	-	-	-	-	-
COC(=O)CCN(C(=O)c1ccc([N+](=O)[O-])cc1)c1ccccn1	-	-	-	-	-	.
CCOC(=O)c1cnc(-n2nc(C)cc2C)nc1NNc1ncc(-c2ccccc2)cn1	96.4	-	-	-	-	.
Cc1cc(OCCCn2ccnc2)cc(C)c1Cl	-	59	-	-	-	89
O=C(NC(=S)Nc1ccc(N2CCCCC2)c(Cl)c1)c1ccc2c(c1)OCCO2	.	-	88.6	-	-	-
Cc1ccc(NS(=O)(=O)c2cccc(C(=O)Nc3cc(C)on3)c2)cc1	-	-	-	-	-	90.6
CC1CCN(C(=O)CCc2nnc3ccc(NCCCN4CCCC4=O)nn23)CC1	-	-	.	-	-	.
Cc1ccccc1NC(=O)CCN1CCN(C/C=C/c2ccccc2)CC1	-	-	-	-	-	88
Cc1oc(-c2ccc(-c3ccccc3)cc2)nc1CN(CCO)C(C)C	-	-	-	-	-	.
C=CCn1c(N2C(=O)CC(Cc3ccccc3)C2=O)nc2ccccc21 (stereo unspecified)	-	-	-	64	-	-
CC(=O)Nc1ccc(NC(=O)COc2ccc(Br)cc2C)cc1	-	-	-	-	-	62
CCN1CCN(C(c2ccccc2F)c2nnnn2Cc2ccc3c(c2)OCO3)CC1 (stereo unspecified)	-	-	.	-	-	-
O=C(Nc1nnc(-c2cccs2)o1)c1cccc(C(F)(F)F)c1	.	-	-	92	-	95
COc1cc(OC)cc(-c2nnc(NC(=O)CCS(=O)(=O)c3ccccc3)o2)c1	.	-	-	-	-	.
O=C(CSc1nc2ccccc2c(=O)n1-c1ccccc1)NCc1ccco1	-	-	-	-	-	61
O=C(Nc1ccccc1)C1=C[C@@H](c2ccc(C(F)(F)F)cc2)C[C@@H](OCCCCO)O1	-	-	-	-	-	.
CC(C)NC(=O)c1c(O)c2cccc3c2n(c1=O)CCC3	.	-	-	-	-	.
Cc1csc(NC(=O)[C@@H](NC(=O)c2ccccc2)C(C)C)n1	-	-	-	-	-	-
Cc1ccc(NC(=S)NCc2ccccn2)cc1	-	-	-	-	-	50.1
CCCCN(CC)Cc1ccc(CNC(=S)Nc2cccc(F)c2)o1	-	-	-	-	-	77.9
CCc1cccc2c(C(=O)COC(=O)c3ccccc3)c[nH]c12	-	-	-	-	-	-
c1ccc(CN2CCN(C(c3ccccc3)c3nnnn3Cc3ccccc3)CC2)cc1 (stereo unspecified)	-	-	-	-	-	-
SMILES	Beta apoptosis	T cruzi repl	CSC inhib	SKKanGAS inh	Mdm2 MdmX PPI	L major viab
CC(=O)OCC(=O)Nc1ccc([N+](=O)[O-])cc1Cl	-	-	-	-	-	-
O=C(/C=C/c1ccc(Cl)c([N+](=O)[O-])c1)NCc1cccnc1	-	-	-	-	-	-
Cc1cc(-n2c(C)cc(C(=O)CSc3nncn3C(C)C)c2C)no1	-	-	-	-	-	.
C/C(Cn1nc([N+](=O)[O-])cc1C)=N\NC(=O)c1cccc(Br)c1	-	-	-	-	-	85.8
NNC(=O)C(Cc1cnc[nH]1)NC(=O)OCc1ccccc1 (stereo unspecified)	.	-	-	-	-	.
FC(F)(F)c1cc(CCN2CCNC[C@@H]2c2ccccc2)cc(C(F)(F)F)c1	-	.	-	.	-	.
CC(C)(C)c1ccccc1OCCN1CCCC1	-	60	-	-	-	90
Cn1c(NCc2ccco2)nc2c1c(=O)n(Cc1ccc(Cl)c(Cl)c1)c(=O)n2C	-	.	-	58.7	-	-
Cc1ccc(N=Cc2c(O)n(-c3cc(Cl)ccc3N3CCOCC3)c(=O)c3ccccc23)cc1C	-	-	-	-	-	70
Cc1cccc(N(CC(O)CON=C2c3ccccc3-c3ccccc32)S(C)(=O)=O)c1 (stereo unspecified)	-	60	-	-	-	56
CN1CCCN(C(=O)c2cc(-c3cccc4ccccc34)nc3ccccc23)CC1	-	-	-	-	-	.
O=C(CCn1ccnc1)Nc1ccc2ccccc2c1	-	75	-	-	-	74
COc1cccc(NC(=O)Nc2ccc(C)c(Cl)c2)c1	-	60.7	-	-	-	-
COC(=O)/C(=C/c1cccnc1)NC(=O)c1ccccc1	-	-	-	-	-	-
COc1ccc(C(O)(CCC(C)C)C(CN2CCOCC2)c2ccc(Cl)cc2)cc1 (stereo unspecified)	-	-	-	-	-	.
O=C1/C(=C/c2ccncc2)SC(=S)N1C1CCS(=O)(=O)C1 (stereo unspecified)	-	-	-	-	-	100
Cc1cc(C(F)(F)F)n(-c2nc(C(=O)NN)cs2)n1	-	-	-	-	-	-
CC(C)(C)OC(=O)NCCCCCNC(=O)c1[nH]cnc1C(=O)N[C@@H](CCCCNC(=O)OC(C)(C)C)C(=O)OC(C)(C)C	-	-	-	-	-	-
COc1ccccc1C(=O)C1CCCN(C(=O)c2ccccc2Cl)C1 (stereo unspecified)	.	-	.	-	-	.
Cc1cccc(NC(=S)N/N=C(\c2ccccc2)C(C)C)c1	-	-	-	69.1	-	-
COc1ccc(C(=O)N[C@H](C(=O)NCc2ccc(C)cc2)C(C)C)cc1	-	-	-	-	-	.
CCc1cccc2c(C(=O)COC(=O)c3ccc(O)cc3)c[nH]c12	-	55.7	-	-	-	-
CCOC(=O)C(=NC(C)(C)C)NNc1cc(Cl)ccc1Cl	-	-	-	78	-	-
CC(C)(C)NCC1(CO)SC(N)=NC1=O (stereo unspecified)	-	56.7	-	-	-	-
CCc1nnc(SCC(=O)NCCC2=CCCCC2)nc1CC	-	-	-	-	-	.
COc1ccc(CN2C(=O)c3ccccc3C2=O)cc1C(=O)Nc1ccc(C)cc1C	-	-	-	-	-	-
Cn1nccc1-c1cc(Cl)cc(Cl)c1O	-	-	-	-	-	.
O=C(Nc1cccc(NC(=O)c2ccccc2Cl)c1)c1ccco1	-	-	-	-	-	.
Cc1ccnc(N=Cc2c(O)ccc3oc4c(c23)CCCC4)c1	-	.	-	.	.	90
COc1cc(C(=O)NCC(=O)N/N=C/c2ccccn2)cc(OC)c1OC	-	-	-	-	-	-

High-throughput results (PubChem)
